# Source: ChEMBL document CHEMBL4330087, “Synthesis, antimicrobial activity, attenuation of aminoglycoside resistance in MRSA, and ribosomal A-site binding of pyrene-neomycin conjugates” (Eur J Med Chem, 2019)
# pIC50: −log10 of the molar value. Active and inactive are the calls of the source. The calls are words filed in the database; no cut-off is given here.
# Key:
# Staphylococcus aureus [1] = experiment: Antibacterial activity against methicillin-resistant Staphylococcus aureus 33591 at 6.25 uM after 15 to 20 hrs by CLSI protocol based microdilution assay relative to control; type: functional
# Procedure, shortened: (§1)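 Exponential-phase cultures were exposed to 6.25 μM compound in duplicate with neomycin as reference, at 37 °C in a humidified incubator for 15-20 h. Broth and culture controls received sterile water with 1% DMSO. Percent growth inhibition was calculated against the growth and background controls.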
# [2] = Inhibition of AAC(6')-1e (unknown origin)
# Listeria monocytogenes = experiment: Antibacterial activity against NEO-sensitive Listeria monocytogenes ATCC 19115 at 6.25 uM after 15 to 20 hrs by CLSI protocol based microdilution assay relative to control; type: functional
# Procedure, shortened: (§2)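 Single-concentration screen at 6.25 μM against exponential-phase cultures, in duplicate, with NEO as reference. Enterococcus was grown in BHI broth, M. smegmatis in TS broth with 0.05% Tween 80, and all other strains in TS broth. The 1% DMSO water vehicle was added to broth (background) and culture (growth control). Incubation was 37 °C, humidified, 15-20 h. Result is percent growth inhibition.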
# Ribosomal RNA A-site [3] = experiment: Displacement of F-NEO from Escherichia coli rRNA-A site after 10 to 20 mins by fluorescence assay relative to NEO; type: nucleic-acid assay; parameters: concentration or dose not given beside the values
# Procedure, shortened: (§3)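 100 nM F-NEO:A-site complex in 10 mM HEPES, 50 mM NaCl, 0.04 mM EDTA, pH 7.0, mixed with ligand and incubated 10-20 min at room temperature. Fluorescence read at ex 485/em 525 nm, in duplicate. Percent binding was computed from the intensities of ligand-treated complex, complex without ligand, and complex with neomycin.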
# [4] = test system: Mycolicibacterium smegmatis; experiment: Antibacterial activity against NEO-sensitive Mycobacterium smegmatis at 6.25 uM after 15 to 20 hrs by CLSI protocol based microdilution assay relative to control; type: functional; procedure, shortened: as §2
# Acinetobacter baumannii = experiment: Antibacterial activity against NEO-sensitive Acinetobacter baumannii ATCC 19606 at 6.25 uM after 15 to 20 hrs by CLSI protocol based microdilution assay relative to control; type: functional, ATCC 19606 = CIP 70.34 = JCM 6841; procedure, shortened: as §2
# Escherichia coli [5] = experiment: Antibacterial activity against NEO-sensitive Escherichia coli ATCC 25922 at 6.25 uM after 15 to 20 hrs by CLSI protocol based microdilution assay relative to control; type: functional; procedure, shortened: as §2
# Ribosomal RNA A-site [6] = experiment: Displacement of F-NEO from Escherichia coli rRNA-A site after 10 to 20 mins by fluorescence assay; type: nucleic-acid assay
# Procedure, shortened: (§4)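 A 100 nM F-NEO:A-site RNA complex in 10 mM HEPES, 50 mM NaCl, 0.04 mM EDTA, pH 7.0 was titrated with 2-fold dilutions of ligand from 20 to 0.009 μM, or from 60 or 40 μM for weaker ligands. Incubated 10-20 min at room temperature, fluorescence read at ex 485/em 525 nm. IC50 from dose-response curve fit.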
# Staphylococcus aureus [7] = experiment: Antibacterial activity against methicillin-resistant Staphylococcus aureus M0602 at 6.25 uM after 15 to 20 hrs by CLSI protocol based microdilution assay relative to control; type: functional; procedure, shortened: as §1
# Escherichia coli [8] = experiment: Antibacterial activity against NEO-sensitive Escherichia coli harboring TolC mutant at 6.25 uM after 15 to 20 hrs by CLSI protocol based microdilution assay relative to control; type: functional; procedure, shortened: as §1
# Homo sapiens = organism: Homo sapiens; experiment: Displacement of F-NEO from human mitochondrial rRNA-A site A1490G mutant after 10 to 20 mins by fluorescence assay relative to NEO; procedure, shortened: as §3
# [9] = Inhibition of APH(3')-1a (unknown origin)
# Bacillus anthracis = experiment: Antibacterial activity against NEO-sensitive Bacillus anthracis BA852 at 6.25 uM after 15 to 20 hrs by CLSI protocol based microdilution assay relative to control; type: functional; procedure, shortened: as §1
# [10] = Displacement of F-NEO from human mitochondrial rRNA-A site C1410U mutant after 10 to 20 mins by fluorescence assay; procedure, shortened: as §4
# [11] = Antibacterial activity against NEO-sensitive Enterobacter cloacae 13047 at 6.25 uM after 15 to 20 hrs by CLSI protocol based microdilution assay relative to control; type: functional, Enterobacter cloacae subsp. cloacae, ATCC 13047; procedure, shortened: as §2
# Enterococcus faecalis = experiment: Antibacterial activity against NEO-intermediate sensitive Enterococcus faecalis ATCC 29212 at 6.25 uM after 15 to 20 hrs by CLSI protocol based microdilution assay relative to control; type: functional; procedure, shortened: as §2
# Staphylococcus aureus [12] = experiment: Antibacterial activity against methicillin-resistant Staphylococcus aureus A960649 at 6.25 uM after 15 to 20 hrs by CLSI protocol based microdilution assay relative to control; type: functional; procedure, shortened: as §1
# Staphylococcus aureus [13] = experiment: Antibacterial activity against methicillin-resistant Staphylococcus aureus SU-5 at 6.25 uM after 15 to 20 hrs by CLSI protocol based microdilution assay relative to control; type: functional; procedure, shortened: as §1
# [14] = Inhibition of Eis (unknown origin)
# Klebsiella pneumoniae = experiment: Antibacterial activity against Klebsiella pneumoniae NR-151410 at 6.25 uM after 15 to 20 hrs by CLSI protocol based microdilution assay relative to control; type: functional; procedure, shortened: as §2
# Klebsiella oxytoca = experiment: Antibacterial activity against NEO-sensitive Klebsiella oxytoca HM-625 at 6.25 uM after 15 to 20 hrs by CLSI protocol based microdilution assay relative to control; type: functional; procedure, shortened: as §2
# Ribosomal RNA A-site [15] = experiment: Displacement of F-NEO from human mitochondrial rRNA-A site after 10 to 20 mins by fluorescence assay relative to NEO; type: nucleic-acid assay; parameters: concentration or dose not given beside the values; procedure, shortened: as §3
# Ribosomal RNA A-site [16] = experiment: Displacement of F-NEO from human cytosolic rRNA-A site after 10 to 20 mins by fluorescence assay relative to NEO; type: nucleic-acid assay; parameters: concentration or dose not given beside the values; procedure, shortened: as §3
# [17] = Inhibition of AAC(2')-1c (unknown origin)
# Ribosomal RNA A-site [18] = experiment: Displacement of F-NEO from human mitochondrial rRNA-A site after 10 to 20 mins by fluorescence assay; type: nucleic-acid assay; procedure, shortened: as §4
# [19] = test system: Staphylococcus epidermidis; experiment: Antibacterial activity against NEO-sensitive Staphylococcus epidermidis 12384 at 6.25 uM after 15 to 20 hrs by CLSI protocol based microdilution assay relative to control; type: functional; procedure, shortened: as §2
# Pseudomonas aeruginosa = experiment: Antibacterial activity against NEO-resistant Pseudomonas aeruginosa 27853 at 6.25 uM after 15 to 20 hrs by CLSI protocol based microdilution assay relative to control; type: functional; procedure, shortened: as §1
# Staphylococcus aureus [20] = experiment: Antibacterial activity against NEO-sensitive Staphylococcus aureus harboring NorA mutant at 6.25 uM after 15 to 20 hrs by CLSI protocol based microdilution assay relative to control; type: functional; procedure, shortened: as §1
# Ribosomal RNA A-site [21] = experiment: Displacement of F-NEO from human cytosolic rRNA-A site after 10 to 20 mins by fluorescence assay; type: nucleic-acid assay; procedure, shortened: as §4
# [22] = Inhibition of AAC(3)-4 (unknown origin)
# Staphylococcus aureus [23] = experiment: Antibacterial activity against NEO-sensitive Staphylococcus aureus 25923 at 6.25 uM after 15 to 20 hrs by CLSI protocol based microdilution assay relative to control; type: functional; procedure, shortened: as §2
# Enterococcus faecium = experiment: Antibacterial activity against NEO-intermediate sensitive Enterococcus faecium BM4105-RF at 6.25 uM after 15 to 20 hrs by CLSI protocol based microdilution assay relative to control; type: functional; procedure, shortened: as §2
# [24] = Inhibition of APH(2\")-1a (unknown origin)
Structure (SMILES),Activity (Staphylococcus aureus [1]),inhibition [2],Activity (Listeria monocytogenes),inhibition (Ribosomal RNA A-site [3]),Activity [4],Activity (Acinetobacter baumannii),Activity (Escherichia coli [5]),pIC50 (Ribosomal RNA A-site [6]),Activity (Staphylococcus aureus [7]),Activity (Escherichia coli [8]),inhibition (Homo sapiens),inhibition [9],Activity (Bacillus anthracis),pIC50 [10],Activity [11],Activity (Enterococcus faecalis),Activity (Staphylococcus aureus [12]),Activity (Staphylococcus aureus [13]),inhibition [14],Activity (Klebsiella pneumoniae),other results
NC[C@@H]1O[C@H](O[C@H]2[C@@H](O)[C@H](O[C@@H]3[C@@H](O)[C@H](N)C[C@H](N)[C@H]3O[C@H]3O[C@H](CN)[C@@H](O)[C@H](O)[C@H]3N)O[C@@H]2CSCCNC(=S)NCCCCCCNC(=O)CCCc2ccc3ccc4cccc5ccc2c3c45)[C@H](N)[C@@H](O)[C@@H]1O,47%,Active,91%,64%,61%,8%,11%,6.60,0%,100%,58%,Active,100%,6.74,29%,51%,87%,0%,Active,33%,Activity (Klebsiella oxytoca): 21%; inhibition (Ribosomal RNA A-site [15]): 70%; inhibition (Ribosomal RNA A-site [16]): 75%; inhibition [17]: Active; pIC50 (Ribosomal RNA A-site [18]): 6.63; Activity [19]: 80%; Activity (Pseudomonas aeruginosa): 14%; Activity (Staphylococcus aureus [20]): 100%; pIC50 (Ribosomal RNA A-site [21]): 6.60; inhibition [22]: Active; Activity (Staphylococcus aureus [23]): 98%; Activity (Enterococcus faecium): 18%; inhibition [24]: Active
NC[C@@H]1O[C@H](O[C@H]2[C@@H](O)[C@H](O[C@@H]3[C@@H](O)[C@H](N)C[C@H](N)[C@H]3O[C@H]3O[C@H](CN)[C@@H](O)[C@H](O)[C@H]3N)O[C@@H]2CNC(=O)CCCc2ccc3ccc4cccc5ccc2c3c45)[C@H](N)[C@@H](O)[C@@H]1O,23%,Active,22%,99%,38%,5%,8%,6.77,19%,54%,88%,Active,23%,6.83,5%,0%,35%,22%,Active,12%,Activity (Klebsiella oxytoca): 5%; inhibition (Ribosomal RNA A-site [15]): 89%; inhibition (Ribosomal RNA A-site [16]): 99%; inhibition [17]: Active; pIC50 (Ribosomal RNA A-site [18]): 6.33; Activity [19]: 80%; Activity (Pseudomonas aeruginosa): 11%; Activity (Staphylococcus aureus [20]): 43%; pIC50 (Ribosomal RNA A-site [21]): 6.70; inhibition [22]: Active; Activity (Staphylococcus aureus [23]): 12%; Activity (Enterococcus faecium): 0%; inhibition [24]: Active
